In brackets after ≈: the same amount, converted by molar mass. A value given as a limit tells only on which side of the number the result lay.

Consider 17 molecules from ChEMBL document CHEMBL4825662 (J Med Chem, 2021).

Data set [1] can be described thus: Cytotoxicity against African green monkey Vero cells by MTT assay. In kind it is cell-based. To be noted: chlorocebus sabaeus. The gist of the method: (§1)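 Viability was assessed by MTT after culture with compound at 0.01 nM to 100 μM, run in parallel with plaque reduction assays. Values are the average of at least two testing occasions.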
(In general: Tetrazolium assays rely on reduction of a dye to a coloured formazan, in cell work by metabolically active cells.)

The subject of data set [2] is Human orthopneumovirus. The data set is described as follows: Antiviral activity against Respiratory syncytial virus A2 infected in African green monkey Vero cells by Plaque reduction assay. In kind it is functional, organism-based. (In general: Plaque reduction counts the foci of infection that form in a cell layer.)
Data set [3] in a line: Cytotoxicity against human HepG2 cells by MTT assay. It is filed as cell-based. In outline:
as §1

Data set [4] can be described thus: Apparent permeability across apical to basolateral side in MDCK-MDR1 cells at 10 uM measured at 60 mins by LC-MS/MS analysis. It is filed as ADME, cell-based, Canis lupus familiaris. To be noted: dog, MDCK-MDR1.
Data set [5] in a line: Intrinsic clearance in Sprague-Dawley rat liver microsomes preincubated followed by NADPH addition and measured up to 45 mins by LC-MS/MS analysis. In kind it is ADME, Microsome. (Microsomes from liver hold many membrane-bound enzymes, among them those of drug oxidation.)
Data set [6] relates to Human orthopneumovirus. In words: Antiviral activity against Respiratory syncytial virus A2 infected in human Huh7 cells by Plaque reduction assay. In kind it is functional, organism-based. To be noted: A2, Huh-7. The gist of the method: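 Huh-7 cells were infected with RSV strain A2 in the presence of compound. Values are the average of at least two testing occasions.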

Data set [7] in a line: Intrinsic clearance in Beagle dog liver microsomes preincubated followed by NADPH addition and measured up to 45 mins by LC-MS/MS analysis. In kind it is ADME, Canis lupus familiaris, Microsome.
The nature of data set [8]: Intrinsic clearance in human liver microsomes preincubated followed by NADPH addition and measured up to 45 mins by LC-MS/MS analysis. It is filed as ADME, Microsome.
The nature of data set [9]: Efflux ratio of apparent permeability in MDCK-MDR1 cells at 10 uM measured at 60 mins by LC-MS/MS analysis. In kind it is ADME, cell-based, Canis lupus familiaris. To be noted: dog, MDCK-MDR1.
Data set [10] is described as follows: Apparent permeability across basolateral side to apical side in MDCK-MDR1 cells at 10 uM measured at 60 mins by LC-MS/MS analysis. In kind it is ADME, cell-based, Canis lupus familiaris. To be noted: dog.
Data set [11] can be described thus: Thermodynamic solubility in PBS at 1 to 100 uM at pH 7.4 by HPLC-UV method. To be noted: dose 1-100 µM, read-out: Therm_solubility. In kind it is physicochemical.

With `CC(C)CCn1c(CN2C(=O)C3(CCCC3)Cc3ccccc32)nc2cc(CN)ccc21`, the CC50 (in general, the concentration at which the toxic effect on the cells reaches its halfway point) in data set [1] was found to be 11.5 µM. In data set [2], a half-maximal effect (EC50) was put at 14 µM.
The like results for `CC(C)CCn1c(CN2C(=O)C3(CCCC3)c3ccccc32)nc2cc(CN)ccc21` were, in that order, 9.94 µM and 0.58 µM.
As for `O=C(O)c1ccc2c(c1)nc(CN1C(=O)C3(CC3)c3ccc(F)cc31)n2CCCC(F)(F)F`, it took 10.2 µM to reach a half-maximal effect in [2] (EC50). Also, in data set [3], the CC50 was above 25 µM.
In turn, `O=C1N(Cc2nc3ccccc3n2CCCC(F)(F)F)c2cc(F)ccc2C12CC2` came in with a CC50 in data set [1] above 25 µM. Further, the concentration giving a half-maximal response (EC50) – broadly, the midpoint of the concentration-response curve – in data set [2] was 0.0179 µM.
As for `CCNC(=N)c1ccc2c(c1)nc(CN1C(=O)C3(CC3)c3ccc(F)cc31)n2CCCC(F)(F)F`, the midpoint of the response in data set [2], the EC50, lay at 0.454 µM. The molecule further gave a CC50 in data set [3] above 25 µM.
Take `CC(C)CCn1c(CN2C(=O)C3(CCC3)c3ccccc32)nc2cc(CN)ccc21`: in data set [1], the CC50 is 13.8 µM. Moreover, the EC50 in data set [2] came out at 0.24 µM.
As for `CS(=O)(=O)c1ccc2c(c1)nc(CN1C(=O)C3(CC3)c3ccc(F)cc31)n2CCCC(F)(F)F`, the EC50 in [2] turned out to be 3.64 µM. In [3], the CC50 is above 25 µM.
As for `CC(C)CCn1c(CN2C(=O)C3(CC3)Oc3ccccc32)nc2cc(CN)ccc21`, the CC50 in data set [1] was 22.7 µM. The molecule also had an EC50 in data set [2] of 1.7 µM.
In [1], `CC(C)CCn1c(CN2C(=O)C3(CC3)Cc3ccccc32)nc2cc(CN)ccc21` gave a CC50 of 33.4 µM. This molecule gave an EC50 in data set [2] of 3.4 µM.
For `CC(C)CCn1c(CN2C(=O)C3(CC3)c3cc(Cl)ccc32)nc2cc(CN)ccc21`, the CC50 in data set [1] is 0.71 µM. The same molecule returned an EC50 in [2] of 0.0254 µM.
The corresponding values for `CC(C)CCn1c(CN2C(=O)C3(CC3)c3ccc(Cl)cc32)nc2cc(CN)ccc21` are 4.5 µM and 0.0067 µM.
Regarding `CS(=O)(=O)CCCn1c(CN2C(=O)C3(CC3)c3ccc(F)cc32)nc2cc(CN)ccc21`, the Papp A→B (usually how fast a substance crosses the layer from the apical side) at 1 h, 10 µM in data set [4] is 0.24 ×10⁻⁶ cm/s. The Microsomal intrinsic clearance in data set [5] came to 3.63 µL/min. The molecule further registered an EC50 in data set [6] of 0.0057 µM. In [7], the intrinsic clearance came out at 5.34 µL/min. This molecule also displayed a CC50 in [3] above 25 µM. The “intrinsic clearance (CLint)” value in [8] amounted to 3.78 µL/min. In data set [9], the efflux ratio (commonly a quotient of directional permeabilities that is used to spot active efflux) at 1 h, 10 µM turned out to be 3.26. The Papp B→A (commonly how fast a substance crosses the layer from the basolateral side) at 1 h, 10 µM in data set [10] is 0.79 ×10⁻⁶ cm/s. In data set [11], the solubility thermodynamic was determined as 2600 µM (≈ 1180 µg/mL).
Consider `NCc1ccc2c(c1)nc(CN1C(=O)C3(CC3)c3ccc(F)cc31)n2CCCCO`, for which the EC50 in data set [6] stood at 0.0036 µM. Further, the CC50 in [3] was above 25 µM.
In turn, `CC(C)CCn1c(CN2C(=O)C3(CC3)c3c(Cl)cccc32)nc2cc(CN)ccc21` showed a CC50 in data set [1] of 5.2 µM. Also, in data set [2], the EC50 came out at 0.181 µM.
Molecule `N#Cc1ccc2c(c1)nc(CN1C(=O)C3(CC3)c3ccc(F)cc31)n2CCCC(F)(F)F` returned an EC50 in data set [2] of 0.444 µM. In data set [3], this molecule yielded a CC50 of 23.7 µM.
`O=C1N(Cc2nc3cc(Cl)ccc3n2CCCC(F)(F)F)c2cc(F)ccc2C12CC2` returned a CC50 in [1] above 25 µM. The molecule also showed a Microsomal intrinsic clearance in data set [5] of 71.3 µL/min. In [2], this molecule yielded an EC50 of 0.0054 µM. This molecule also came in with an intrinsic clearance in [7] of 328 µL/min. Besides, in data set [8], the “intrinsic clearance (CLint)” value was determined as 177 µL/min. For the same molecule, the Papp B→A at 1 h, 10 µM in data set [10] was 0.14 ×10⁻⁶ cm/s.
As to `CC(C)CCn1c(CN2C(=O)C3(CC3)c3cccc(Cl)c32)nc2cc(CN)ccc21`, half-maximal cytotoxicity in data set [1] (CC50) was put at 21.7 µM. In [2], this molecule had an EC50 of 2.38 µM.
